Bioassay records from PubChem BioAssay.
TCR CD3 inh – blocks the human TCR-CD3 interaction | AID 651800 | 360,000 tested, 0.37% active | inhibition, % at 9.4 µM | TAMRA-labeled TCR probe fluorescence, biochemical; in the data active means inhibition above about 19%;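 further: recombinant mutant TCR 2C K166C tagged with TAMRA read by polarization; 0% = receptor in buffer alone and 100% = receptor with positive control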
mABHD4 FP – ABHD4 (mouse) inhibition, primary FP screen | Q8VD66 | purified mABHD4, FP-Rh probe fluorescence polarization | inhibition, % at 8.92 µM | 370,000 tested, 0.54% active | AID 720543;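 active means inhibition exceeding the mean over every tested compound plus 3 SD, cut at about 30% in these data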;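 further: 0% = plate median of compound wells and 100% = S159A mutant with DMSO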
Target sequence (Q8VD66 whole entry, looked up): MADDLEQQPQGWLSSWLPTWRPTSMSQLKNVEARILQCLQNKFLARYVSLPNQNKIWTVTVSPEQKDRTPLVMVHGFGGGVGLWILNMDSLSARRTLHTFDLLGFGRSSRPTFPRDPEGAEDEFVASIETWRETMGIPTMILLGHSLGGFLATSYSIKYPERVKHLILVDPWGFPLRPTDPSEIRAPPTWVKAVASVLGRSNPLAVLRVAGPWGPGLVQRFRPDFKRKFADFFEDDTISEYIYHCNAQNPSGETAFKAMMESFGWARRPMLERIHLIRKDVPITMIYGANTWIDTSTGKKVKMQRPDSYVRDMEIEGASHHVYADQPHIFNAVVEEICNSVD
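Test system: mouse ABHD4 enzyme, wild type. Reagent: FP-Rh fluorescent activity-based probe, added after compound pre-incubation. Timing: pre-incubation 45 min, probe exposure 60 min, at 25 °C. Technique: FP readout, ex 525 nm / em 598 nm. Benchmarks: high control S159A mutant with DMSO, low control median of compound wells.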
SIAE primary – inhibitors of human sialic acid acetylesterase SIAE; Q9HAT2; SIAE FP-Rh probe binding, fluorescence polarization; inhibition, % at 9.66 µM; 370,000 tested, 0.69% active; AID 1053197;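 active means inhibition above a cutoff: mean of compounds within the control limits plus 3 SD of those, cut at about 17% in these data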;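 further: 0% = plate median of compound wells and 100% = probe without SIAE protein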
HTRA1 inh – inhibitors of human serine peptidase HTRA1 | Q92743 | recombinant HTRA1, FP-rhodamine activity-based probe, fluorescence polarization | inhibition, % at 5.96 µM | 340,000 tested, 0.5% active | AID 504803; in the data active means inhibition above about 36%;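 further: 0% = enzyme with DMSO and 100% = wells lacking enzyme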
ARNT TACC3 PPI – ARNT/TACC3 interaction disruption; Q9Y6A5; AlphaScreen His-ARNT PAS-B/GST-TACC3 binding, luminescence; TACC3 fragment carries E629A point mutation; inhibition, % at 9.99 µM; 390,000 tested, 0.66% active; AID 623870;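 active means mean inhibition of replicates at least 50% and at least half of replicates each reaching 50%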;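 further: 0% = complete ARNT plus TACC3 wells and 100% = ARNT alone without TACC3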
HTRA1 inh conf – HTRA1 (human) inhibition, confirmation; shares compounds with HTRA1 inh; recombinant HTRA1, FP-rhodamine activity-based probe, fluorescence polarization; inhibition, % at 5.96 µM; 1,600 tested, 66% active;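 active means mean inhibition over three repeats above a set limit taken from the earlier primary screen, cut at about 37% in these data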;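 further: 0% = HTRA1 with DMSO and 100% = wells lacking HTRA1; inhibitors block probe binding so polarization drops and inhibition rises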
The depositor's hits bear a star; . = no result given; + = active, no number. A selection: hits, their analogues and other compounds. The true share with any hit is near 1.8%.

SMILES	TCR CD3 inh	mABHD4 FP	SIAE primary	HTRA1 inh	ARNT TACC3 PPI	HTRA1 inh conf
Cc1n[nH]c(=O)c2c(NC(=O)CSc3nc4ccccc4c(=O)n3CCCO)oc(C)c12	-6.0	-6.1	3.5	37.9*	-7.9	-1.6
NS(=O)(=O)c1ccc2c(c1)C1C=CCC1C(C1CC=CCC1)N2 (stereo unspecified)	1.0	25.6	9.9	63.9*	0.9	37.6*
COc1ccc(NC(=O)N(C)C[C@H]2Oc3ccc(NC(=O)C4CCCCC4)cc3CC(=O)N([C@@H](C)CO)C[C@@H]2C)cc1	.	.	.	.	-3.7	.
CCOC(=O)c1c(C)oc2c1c(C=NCc1ccccn1)c(O)c1ccccc12	1.5	34.3*	17.9*	43.5*	47.7*	60.4*
COc1ccccc1Nc1ccc(N)cc1	2.1	24.1	9.6	67.9*	-5.1	55.5*
COc1ccc(-c2cc3ccccc3n2CC(O)Cn2nc(C)cc2C)cc1 (stereo unspecified)	2.8	-7.6	12.8	38.0*	.	-11.3
COc1ccc(-n2nnnc2SCC(=O)c2ccc(O)c(O)c2)cc1	18.4	24.1	4.3	45.5*	-1.6	61.3*
Cc1[nH][nH]c(=O)c1N=Nc1ccccc1Cl	-2.0	-4.5	-0.6	3.7	4.9	.
O=C(NC1CC1)C1Nc2ccc(OC(F)(F)F)cc2C2C=CCC12 (stereo unspecified)	-12.2	28.0	3.5	48.3*	-8.9	-2.7
CC(C)NC(=O)Nc1ccc2c(c1)C(=O)N([C@H](C)CO)C[C@H](C)[C@@H](CN(C)C(=O)CCCN(C)C)OCCCC[C@H](C)O2	.	.	.	.	-0.6	.
Cc1cc(C)c(C#N)c(SCc2ccccc2)n1	-1.9	-13.0	-7.5	-12.3	26.7	.
COCCNC(=O)CC(c1ccccc1)c1ccccc1	8.4	0.8	-5.7	-1.1	-2.6	.
C[C@H](CO)N1C[C@H](C)[C@H](CN(C)S(=O)(=O)c2ccc(Cl)cc2)OCCCC[C@H](C)Oc2ccc(NC(=O)c3ccccc3)cc2C1=O	.	.	.	.	-17.8	.
c1ccc(CCc2nc(-c3ccccn3)no2)cc1	4.9	-0.1	7.4	-1.2	3.8	.
COc1cc(CNc2ccc(N3CCCC3)cc2)ccc1OCc1ccccc1F	.	.	.	40.4*	-0.5	18.0
O=C(c1ccncc1)N1C[C@@H]2[C@H](c3ccccc31)[C@H](CO)N2C(=O)c1ccccn1	.	.	.	.	6.6	.
Cc1cccc(NC(=O)COc2coc(CN3CCN(c4ccccc4)CC3)cc2=O)c1C	6.3	1.7	-3.1	57.1*	1.7	10.0
Oc1cc2ccccc2cc1-c1n[nH]c(=S)o1	1.6	23.1	-3.7	48.2*	5.0	49.0*
CCOC(=O)/C(=N\Nc1ccc(OC)cc1)c1csc(Nc2ccccc2)n1	4.8	12.6	15.3	42.9*	15.2	27.7
Oc1c(CN2CCCCC2)ccc2cccnc12	13.1	21.9	6.9	73.5*	88.6*	69.1*
C[C@@H]1CN([C@@H](C)CO)C(=O)Cc2cc(NC(=O)Cc3cn(C)c4ccccc34)ccc2O[C@@H]1CN(C)C	.	.	.	.	-7.3	.
Oc1c(CN2CCN(c3ccccn3)CC2)cc(Cl)c2cccnc12	.	.	.	38.9*	59.6*	58.4*
CC1=NN(c2ccc(C(=O)O)cc2)C(=O)/C1=C\c1ccc(OC(=O)c2cccs2)cc1	-3.1	12.2	-5.2	38.9*	28.3	7.0
CN(C)CCCNc1cc(C(C)(C)C)nc2c(-c3ccc(Cl)cc3)cnn12	-8.9	26.3	6.4	49.3*	6.1	69.8*
Cc1[nH]n(-c2ccccc2)c(=O)c1C(C[N+](=O)[O-])c1ccc(Cl)cc1 (stereo unspecified)	7.3	7.5	9.2	5.3	9.6	.
SMILES	TCR CD3 inh	mABHD4 FP	SIAE primary	HTRA1 inh	ARNT TACC3 PPI	HTRA1 inh conf
C[C@@H]1CCCCO[C@H](CN(C)CC2CC2)[C@H](C)CN([C@@H](C)CO)C(=O)c2cc(NC(=O)Nc3ccc4c(c3)OCO4)ccc2O1	.	.	.	.	18.1	.
O=C1CC(CC(=O)N/N=C/c2ccccc2[N+](=O)[O-])=NN1	-3.0	12.6	-2.5	6.9	4.4	.
Cc1ccc2nc(C)c(Cl)c(=O)n2c1	-2.1	5.4	-0.8	-4.4	-3.0	.
COc1cccc(-c2ccc3n(c2=O)C[C@@H]2[C@@H](CO)[C@H](C(=O)N4CCCCC4)N(C)[C@H]32)c1	.	.	.	.	0.6	.
O=C(C[C@@H]1CC[C@H]2[C@@H](COC[C@H](O)CN2Cc2cc(F)ccc2F)O1)N[C@H]1CCN(Cc2ccccc2)C1	.	.	.	.	-3.1	.
COC(=O)C1=NN(C(=O)c2cccc(Br)c2)C(O)(c2ccc(Cl)cc2)C1 (stereo unspecified)	3.7	8.8	2.6	66.0*	-0.1	65.4*
Cc1cccc(NC(=O)CSCc2nc3c(nnn3Cc3ccc(F)cc3)c(=O)[nH]2)c1C	-8.3	-2.8	5.8	0.2	-1.4	.
COc1cccc(NC(=O)N2C[C@@H](O)COC[C@@H]3O[C@H](CC(=O)NCCCN4CCOCC4)CC[C@H]32)c1	.	.	.	.	-2.1	.
COCc1cc(C)nc(SCC(=O)c2ccc(O)c(O)c2)c1C#N	3.9	16.8	2.6	60.6*	-1.5	50.1*
Cc1ccc(N2CCN(c3ccc(NC(=O)CCC(=O)O)cc3)CC2)cc1	4.0	15.7	-3.8	2.8	3.4	.
CCCC#Cc1cnc2c(c1)C(=O)N([C@@H](C)CO)C[C@H](C)[C@@H](CN(C)C(=O)c1ccc3c(c1)OCO3)O2	.	.	.	.	-4.2	.
CCOc1ccc(N2C(=O)CS/C2=C(\C(Cl)=C(Cl)Cl)[N+](=O)[O-])cc1	.	.	.	41.5*	3.5	+
Oc1ccc2ccccc2c1C1Nc2cccc3cccc(c23)N1	.	.	.	51.6*	9.2	23.1
CN(C)C1CCN(Cc2cc(COCc3ccccc3)c3cccnc3c2O)C1 (stereo unspecified)	.	.	.	53.7*	75.3*	76.2*
CCN1[C@@H]2c3ccc(-c4ccncc4)c(=O)n3C[C@@H]2[C@@H](CO)[C@@H]1C(=O)Nc1ccccc1	.	.	.	.	2.2	.
C[C@@H]1CN([C@@H](C)CO)S(=O)(=O)c2ccc(C#CC3CC3)cc2O[C@H]1CN(C)C(=O)C1CCC1	.	.	.	.	8.6	.
CN=c1scc(-c2ccc(F)cc2)n1/N=C/c1ccc(O)c(O)c1	5.2	32.5*	5.6	64.2*	22.6	69.0*
OC1CCC2CN3CCc4c([nH]c5ccccc45)C3CC2C1 (stereo unspecified)	-0.5	8.5	3.9	.	.	.
COc1cccc(N2CCN(S(=O)(=O)c3cc4c(cc3C)N(C)CCO4)CC2)c1	1.3	-17.4	12.8	-3.9	5.2	.
O=c1[nH][nH]c2cc(=O)n(-c3cccc(C(F)(F)F)c3)nc12	8.9	61.8*	11.4	58.7*	7.8	13.5
CCn1c(CSc2nccn2C)nc2cc(C(=O)O)ccc21	.	.	.	37.8*	10.1	48.2*
COc1ccc2c(c1)c(C(=O)N/N=C/c1ccc(O)c(O)c1)c(C)n2C	4.8	16.2	-3.0	43.0*	3.3	63.8*
Cc1cc(C(=O)N/N=C/c2ccc([N+](=O)[O-])s2)c2ccccc2n1	3.0	16.3	14.9	46.7*	9.5	28.6
C[C@@H]1CN([C@H](C)CO)C(=O)c2cc(NS(=O)(=O)c3ccccc3)ccc2O[C@@H](C)CCCCO[C@@H]1CN(C)S(=O)(=O)c1ccccc1	.	.	.	.	5.8	.
